According to ChEMBL document CHEMBL4190394, “Discovery of Novel Pazopanib-Based HDAC and VEGFR Dual Inhibitors Targeting Cancer Epigenetics and Angiogenesis Simultaneously” (J Med Chem, 2018):

Target: Histone deacetylase
Format: protein assay, Homo sapiens
Conditions: not given

IC50 [µM] | Compound
19.8 | Cc1c2ccc(N(C)c3ccnc(Nc4ccc(C(=O)NCCCC(=O)NO)cc4)n3)cc2nn1C
> 20 | Cc1c2ccc(N(C)c3ccnc(Nc4ccc(C(=O)NCC(=O)Nc5ccccc5N)cc4)n3)cc2nn1C
5 | Cc1c2ccc(N(C)c3ccnc(Nc4ccc(C(=O)NCCCCCCC(=O)Nc5ccccc5N)cc4)n3)cc2nn1C
8.7 | Cc1c2ccc(N(C)c3ccnc(Nc4ccc(C(=O)NCCCCCCCC(=O)Nc5ccccc5N)cc4)n3)cc2nn1C
0.68 | Cc1c2ccc(N(C)c3ccnc(Nc4ccc(C(=O)NCCCCC(=O)NO)cc4)n3)cc2nn1C

The next lines start with the compound.

Compound | IC50 [µM]
Cc1c2ccc(N(C)c3ccnc(Nc4ccc(C(=O)NCC(=O)NO)cc4)n3)cc2nn1C | > 20
Cc1c2ccc(N(C)c3ccnc(Nc4ccc(C(=O)NCCCC(=O)Nc5ccccc5N)cc4)n3)cc2nn1C | 19
Cc1c2ccc(N(C)c3ccnc(Nc4ccc(C(=O)NO)cc4)n3)cc2nn1C | 11.3
Cc1c2ccc(N(C)c3ccnc(Nc4cccc(C(=O)Nc5ccccc5N)c4)n3)cc2nn1C | 21.3
Cc1c2ccc(N(C)c3ccnc(Nc4cccc(/C=C/C(=O)NO)c4)n3)cc2nn1C | 3
Cc1c2ccc(N(C)c3ccnc(Nc4ccc(C(=O)NCCCCCCCC(=O)NO)cc4)n3)cc2nn1C | 0.025

Target: Vascular endothelial growth factor receptor 2 (Homo sapiens, UniProt P35968)
Experiment: Inhibition of VEGFR-2 (unknown origin) at 0.2 uM after 40 mins by kinase-Glo assay relative to control
Conditions: not given
Summary of the method: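 VEGFR-2 tested at a single 200 nM concentration in a Kinase-Glo assay. Compound, kinase, substrate and ATP incubated 40 min at room temperature, then Kinase-Glo reagent added for 15 min and luminescence read. Inhibition rate reported. Replicates n ≥ 2.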

Vascular endothelial growth factor receptor 2, sequence (P35968 whole entry): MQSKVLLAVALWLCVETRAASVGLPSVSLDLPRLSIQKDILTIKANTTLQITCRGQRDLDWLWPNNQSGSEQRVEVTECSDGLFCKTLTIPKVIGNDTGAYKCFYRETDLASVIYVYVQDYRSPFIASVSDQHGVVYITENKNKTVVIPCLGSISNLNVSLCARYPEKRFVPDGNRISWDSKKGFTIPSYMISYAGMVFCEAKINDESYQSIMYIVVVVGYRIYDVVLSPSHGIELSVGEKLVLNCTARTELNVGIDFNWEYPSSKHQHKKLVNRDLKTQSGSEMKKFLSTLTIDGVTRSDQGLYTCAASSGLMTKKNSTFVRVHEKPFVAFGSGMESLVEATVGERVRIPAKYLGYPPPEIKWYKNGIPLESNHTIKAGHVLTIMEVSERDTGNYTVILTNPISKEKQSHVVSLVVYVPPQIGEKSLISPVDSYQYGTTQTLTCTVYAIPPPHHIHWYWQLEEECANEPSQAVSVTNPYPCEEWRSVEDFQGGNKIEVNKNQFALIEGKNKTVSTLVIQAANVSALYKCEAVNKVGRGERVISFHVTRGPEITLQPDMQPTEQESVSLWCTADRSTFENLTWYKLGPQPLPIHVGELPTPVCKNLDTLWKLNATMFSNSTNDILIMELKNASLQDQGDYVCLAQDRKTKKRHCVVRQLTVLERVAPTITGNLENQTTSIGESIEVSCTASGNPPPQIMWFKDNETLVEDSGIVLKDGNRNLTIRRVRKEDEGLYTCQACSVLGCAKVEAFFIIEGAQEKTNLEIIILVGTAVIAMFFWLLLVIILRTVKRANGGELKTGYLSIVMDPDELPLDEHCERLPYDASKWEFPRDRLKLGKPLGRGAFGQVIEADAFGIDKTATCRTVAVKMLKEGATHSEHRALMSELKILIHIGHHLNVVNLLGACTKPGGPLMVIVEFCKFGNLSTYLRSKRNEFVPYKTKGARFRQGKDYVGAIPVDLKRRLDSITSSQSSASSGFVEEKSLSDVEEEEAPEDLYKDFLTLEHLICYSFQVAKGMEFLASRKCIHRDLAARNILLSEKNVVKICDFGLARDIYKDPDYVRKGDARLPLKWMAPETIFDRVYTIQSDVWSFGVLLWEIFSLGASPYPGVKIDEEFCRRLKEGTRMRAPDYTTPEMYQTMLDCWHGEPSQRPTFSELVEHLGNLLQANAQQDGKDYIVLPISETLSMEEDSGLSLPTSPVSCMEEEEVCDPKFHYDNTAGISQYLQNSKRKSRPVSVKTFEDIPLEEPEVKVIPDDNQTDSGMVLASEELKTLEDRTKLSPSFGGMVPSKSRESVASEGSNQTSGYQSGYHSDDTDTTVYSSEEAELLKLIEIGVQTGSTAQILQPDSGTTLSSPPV

inhibition [%] | Compound
99 | Cc1c2ccc(N(C)c3ccnc(Nc4ccc(C(=O)NCCCC(=O)NO)cc4)n3)cc2nn1C
98 | Cc1c2ccc(N(C)c3ccnc(Nc4ccc(C(=O)NCC(=O)Nc5ccccc5N)cc4)n3)cc2nn1C
93 | Cc1c2ccc(N(C)c3ccnc(Nc4ccc(C(=O)NCCCCCCC(=O)Nc5ccccc5N)cc4)n3)cc2nn1C
92 | Cc1c2ccc(N(C)c3ccnc(Nc4ccc(C(=O)NCCCCCCCC(=O)Nc5ccccc5N)cc4)n3)cc2nn1C
94 | Cc1c2ccc(N(C)c3ccnc(Nc4ccc(C(=O)NCCCCC(=O)NO)cc4)n3)cc2nn1C

The remaining lines, values behind:

Compound | inhibition [%]
Cc1c2ccc(N(C)c3ccnc(Nc4ccc(C(=O)NCC(=O)NO)cc4)n3)cc2nn1C | 95
Cc1c2ccc(N(C)c3ccnc(Nc4ccc(C(=O)NCCCC(=O)Nc5ccccc5N)cc4)n3)cc2nn1C | 96
Cc1c2ccc(N(C)c3ccnc(Nc4ccc(C(=O)NO)cc4)n3)cc2nn1C | 99
Cc1c2ccc(N(C)c3ccnc(Nc4cccc(C(=O)Nc5ccccc5N)c4)n3)cc2nn1C | 63
Cc1c2ccc(N(C)c3ccnc(Nc4cccc(/C=C/C(=O)NO)c4)n3)cc2nn1C | 97
Cc1c2ccc(N(C)c3ccnc(Nc4ccc(C(=O)NCCCCCCCC(=O)NO)cc4)n3)cc2nn1C | 92

System: HT-29
Experiment: Antiproliferative activity against human HT-29 cells after 72 hrs by MTT assay
Format: functional, cell-based
Conditions: HT-29, 72 h

IC50 [nM] | Compound
2960 | Cc1c2ccc(N(C)c3ccnc(Nc4ccc(C(=O)NCCCCCCCC(=O)Nc5ccccc5N)cc4)n3)cc2nn1C

System: ACHN
Experiment: Antiproliferative activity against human ACHN cells after 72 hrs by MTT assay
Format: functional, cell-based
Conditions: not given

IC50 [µM] | Compound
3.62 | Cc1c2ccc(N(C)c3ccnc(Nc4ccc(C(=O)NCCCCCCCC(=O)Nc5ccccc5N)cc4)n3)cc2nn1C

System: AGS
Experiment: Antiproliferative activity against human AGS cells after 72 hrs by MTT assay
Format: functional, cell-based
Conditions: not given

IC50 [µM] | Compound
> 5 | Cc1c2ccc(N(C)c3ccnc(Nc4ccc(C(=O)NCCCCCCCC(=O)Nc5ccccc5N)cc4)n3)cc2nn1C

System: HeLa
Experiment: Antiproliferative activity against human HeLa cells after 72 hrs by MTT assay
Format: functional, cell-based
Conditions: not given

IC50 [µM] | Compound
3.07 | Cc1c2ccc(N(C)c3ccnc(Nc4ccc(C(=O)NCCCCCCCC(=O)Nc5ccccc5N)cc4)n3)cc2nn1C

System: PC-3
Experiment: Antiproliferative activity against human PC3 cells after 72 hrs by MTT assay
Format: functional, cell-based
Conditions: PC-3, 72 h

IC50 [µM] | Compound
> 5 | Cc1c2ccc(N(C)c3ccnc(Nc4ccc(C(=O)NCCCCCCC(=O)Nc5ccccc5N)cc4)n3)cc2nn1C
> 5 | Cc1c2ccc(N(C)c3ccnc(Nc4ccc(C(=O)NCCCCCCCC(=O)Nc5ccccc5N)cc4)n3)cc2nn1C
3.42 | Cc1c2ccc(N(C)c3ccnc(Nc4ccc(C(=O)NCCCCCCCC(=O)NO)cc4)n3)cc2nn1C

System: MDA-MB-231
Experiment: Antiproliferative activity against human MDA-MB-231 cells after 72 hrs by MTT assay
Format: functional, cell-based
Conditions: MDA-MB-231, 72 h

IC50 [nM] | Compound
2570 | Cc1c2ccc(N(C)c3ccnc(Nc4ccc(C(=O)NCCCCCCCC(=O)Nc5ccccc5N)cc4)n3)cc2nn1C

System: HT-1080
Experiment: Antiproliferative activity against human HT1080 cells after 72 hrs by MTT assay
Format: functional, cell-based
Conditions: HT-1080, 72 h

IC50 [µM] | Compound
> 5 | Cc1c2ccc(N(C)c3ccnc(Nc4ccc(C(=O)NCCCCCCCC(=O)Nc5ccccc5N)cc4)n3)cc2nn1C
> 5 | Cc1c2ccc(N(C)c3ccnc(Nc4ccc(C(=O)NCCCCCCCC(=O)NO)cc4)n3)cc2nn1C

System: KG-1
Experiment: Antiproliferative activity against human KG1 cells after 72 hrs by MTT assay
Format: functional, cell-based
Conditions: KG-1, 72 h

Compound | IC50 [nM]
Cc1c2ccc(N(C)c3ccnc(Nc4ccc(C(=O)NCCCCCCC(=O)Nc5ccccc5N)cc4)n3)cc2nn1C | 3140
Cc1c2ccc(N(C)c3ccnc(Nc4ccc(C(=O)NCCCCCCCC(=O)Nc5ccccc5N)cc4)n3)cc2nn1C | 2680
Cc1c2ccc(N(C)c3ccnc(Nc4ccc(C(=O)NCCCCCCCC(=O)NO)cc4)n3)cc2nn1C | 930

System: HEL
Experiment: Antiproliferative activity against human HEL cells after 72 hrs by MTT assay
Format: functional, cell-based
Conditions: not given

Compound | IC50 [nM]
Cc1c2ccc(N(C)c3ccnc(Nc4ccc(C(=O)NCCCCCCC(=O)Nc5ccccc5N)cc4)n3)cc2nn1C | 1160
Cc1c2ccc(N(C)c3ccnc(Nc4ccc(C(=O)NCCCCCCCC(=O)Nc5ccccc5N)cc4)n3)cc2nn1C | 490
Cc1c2ccc(N(C)c3ccnc(Nc4ccc(C(=O)NCCCCCCCC(=O)NO)cc4)n3)cc2nn1C | 1040

System: MOLT-4
Experiment: Antiproliferative activity against human MOLT4 cells after 72 hrs by MTT assay
Format: functional, cell-based
Conditions: MOLT-4, 72 h

IC50 [nM] | Compound
1150 | Cc1c2ccc(N(C)c3ccnc(Nc4ccc(C(=O)NCCCCCCC(=O)Nc5ccccc5N)cc4)n3)cc2nn1C
560 | Cc1c2ccc(N(C)c3ccnc(Nc4ccc(C(=O)NCCCCCCCC(=O)Nc5ccccc5N)cc4)n3)cc2nn1C
270 | Cc1c2ccc(N(C)c3ccnc(Nc4ccc(C(=O)NCCCCCCCC(=O)NO)cc4)n3)cc2nn1C

System: K562
Experiment: Antiproliferative activity against human K562 cells after 72 hrs by MTT assay
Format: functional, cell-based
Conditions: K562, 72 h

IC50 [µM] | Compound
4.15 | Cc1c2ccc(N(C)c3ccnc(Nc4ccc(C(=O)NCCCCCCC(=O)Nc5ccccc5N)cc4)n3)cc2nn1C
3.97 | Cc1c2ccc(N(C)c3ccnc(Nc4ccc(C(=O)NCCCCCCCC(=O)Nc5ccccc5N)cc4)n3)cc2nn1C
1.1 | Cc1c2ccc(N(C)c3ccnc(Nc4ccc(C(=O)NCCCCCCCC(=O)NO)cc4)n3)cc2nn1C

Target: Histone deacetylase 1 (Homo sapiens, UniProt Q13547)
Experiment: Inhibition of HDAC1 (unknown origin) using fluorogenic substrate preincubated for 5 mins followed by substrate addition measured after 30 mins by fluorescence-based assay
Conditions: not given

Histone deacetylase 1, sequence (Q13547 whole entry): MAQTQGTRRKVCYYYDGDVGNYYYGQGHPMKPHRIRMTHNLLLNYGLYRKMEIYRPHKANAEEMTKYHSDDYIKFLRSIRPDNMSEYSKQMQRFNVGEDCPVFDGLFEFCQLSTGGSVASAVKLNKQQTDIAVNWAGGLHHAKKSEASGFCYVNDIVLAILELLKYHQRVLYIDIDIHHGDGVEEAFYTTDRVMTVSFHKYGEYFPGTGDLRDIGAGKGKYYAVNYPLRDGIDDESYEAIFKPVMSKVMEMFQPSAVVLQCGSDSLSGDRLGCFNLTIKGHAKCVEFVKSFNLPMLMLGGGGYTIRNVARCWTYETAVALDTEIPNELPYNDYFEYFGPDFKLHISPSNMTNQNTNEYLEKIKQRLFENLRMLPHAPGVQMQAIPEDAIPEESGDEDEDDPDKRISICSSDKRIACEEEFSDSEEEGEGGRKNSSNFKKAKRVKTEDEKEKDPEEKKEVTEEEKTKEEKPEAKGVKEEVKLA

IC50 [nM] | Compound
1460 | Cc1c2ccc(N(C)c3ccnc(Nc4ccc(C(=O)NCCCCCCCC(=O)Nc5ccccc5N)cc4)n3)cc2nn1C

Target: Histone deacetylase 2 (Homo sapiens, UniProt Q92769)
Conditions: not given

Histone deacetylase 2, sequence (Q92769 whole entry): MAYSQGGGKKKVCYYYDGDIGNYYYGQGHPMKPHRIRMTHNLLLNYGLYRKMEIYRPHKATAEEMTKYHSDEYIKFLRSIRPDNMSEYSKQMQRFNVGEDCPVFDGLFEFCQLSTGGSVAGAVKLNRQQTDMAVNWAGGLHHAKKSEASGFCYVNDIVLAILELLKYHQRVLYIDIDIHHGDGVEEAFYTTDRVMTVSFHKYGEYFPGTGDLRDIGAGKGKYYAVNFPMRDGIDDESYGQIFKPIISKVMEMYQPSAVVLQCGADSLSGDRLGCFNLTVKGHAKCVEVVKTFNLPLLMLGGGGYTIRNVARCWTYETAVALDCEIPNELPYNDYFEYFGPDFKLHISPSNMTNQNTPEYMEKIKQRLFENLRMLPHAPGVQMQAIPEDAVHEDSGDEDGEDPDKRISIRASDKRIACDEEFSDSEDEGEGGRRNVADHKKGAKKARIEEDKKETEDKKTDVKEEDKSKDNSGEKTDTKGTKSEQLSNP

IC50 [nM] | Compound
1260 | Cc1c2ccc(N(C)c3ccnc(Nc4ccc(C(=O)NCCCCCCCC(=O)Nc5ccccc5N)cc4)n3)cc2nn1C

Target: Histone deacetylase 3 (Homo sapiens, UniProt O15379)
Conditions: not given

Histone deacetylase 3, sequence (O15379 whole entry): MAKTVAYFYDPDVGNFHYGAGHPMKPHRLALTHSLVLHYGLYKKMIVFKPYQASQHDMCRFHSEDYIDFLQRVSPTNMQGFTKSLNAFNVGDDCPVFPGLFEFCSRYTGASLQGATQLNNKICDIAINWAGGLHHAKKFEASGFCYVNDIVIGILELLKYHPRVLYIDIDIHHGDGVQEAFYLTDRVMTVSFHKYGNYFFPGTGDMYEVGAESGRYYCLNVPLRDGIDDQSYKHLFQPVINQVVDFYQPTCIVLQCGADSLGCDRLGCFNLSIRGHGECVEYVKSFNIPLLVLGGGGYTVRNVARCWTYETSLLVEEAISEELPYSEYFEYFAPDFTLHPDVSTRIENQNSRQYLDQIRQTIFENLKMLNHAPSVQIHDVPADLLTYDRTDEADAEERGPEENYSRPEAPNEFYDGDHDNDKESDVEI

IC50 [nM] | Compound
660 | Cc1c2ccc(N(C)c3ccnc(Nc4ccc(C(=O)NCCCCCCCC(=O)Nc5ccccc5N)cc4)n3)cc2nn1C
